{"source": "ChEMBL document CHEMBL4190195", "about": "“Bioactive Glycosides from the Twigs of Litsea cubeba” (J Nat Prod, 2017)", "key": {"Histone deacetylase 1": {"target": "Histone deacetylase 1 (Homo sapiens, UniProt Q13547)", "sequence (Q13547 whole entry)": "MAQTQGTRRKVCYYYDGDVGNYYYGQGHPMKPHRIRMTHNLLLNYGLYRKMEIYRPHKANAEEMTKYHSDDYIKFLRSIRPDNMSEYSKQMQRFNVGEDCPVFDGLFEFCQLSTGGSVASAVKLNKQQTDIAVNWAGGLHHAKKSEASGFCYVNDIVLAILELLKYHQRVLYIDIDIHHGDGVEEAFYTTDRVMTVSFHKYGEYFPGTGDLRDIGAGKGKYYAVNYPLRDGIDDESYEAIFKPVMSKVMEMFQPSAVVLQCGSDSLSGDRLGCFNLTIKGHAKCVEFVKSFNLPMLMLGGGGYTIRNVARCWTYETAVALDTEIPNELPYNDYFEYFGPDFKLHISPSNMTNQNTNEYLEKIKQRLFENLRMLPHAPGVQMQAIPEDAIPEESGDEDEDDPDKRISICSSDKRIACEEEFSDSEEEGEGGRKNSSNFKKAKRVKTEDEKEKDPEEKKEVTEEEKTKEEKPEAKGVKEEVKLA", "experiment": "Inhibition of HDAC1 (unknown origin) using H3(1 to 21)K9 after 60 mins by fluorescence assay"}, "A549": {"system": "A549", "experiment": "Cytotoxicity against human A549 cells assessed as growth inhibition at 10 uM after 72 hrs by coulter counting method", "format": "functional, cell-based"}, "Peritoneal macrophage": {"system": "Peritoneal macrophage", "experiment": "Inhibition of LPS-induced TNFalpha secretion in C57BL6J mouse peritoneal macrophages at 10 uM after 24 hrs", "format": "functional, cell-based"}, "HCT-8": {"system": "HCT-8", "experiment": "Cytotoxicity against human HCT8 cells assessed as growth inhibition at 10 uM after 72 hrs by coulter counting method", "format": "functional, cell-based"}, "A2780": {"system": "A2780", "experiment": "Cytotoxicity against human A2780 cells assessed as growth inhibition at 10 uM after 72 hrs by coulter counting method", "format": "functional, cell-based"}, "BGC-823": {"system": "BGC-823", "experiment": "Cytotoxicity against human BGC823 cells assessed as growth inhibition at 10 uM after 72 hrs by coulter counting method", "format": "functional, cell-based"}, "Bel-7402": {"system": "Bel-7402", "experiment": "Cytotoxicity against human Bel7402 cells assessed as growth inhibition at 10 uM after 72 hrs by coulter counting method", "format": "functional, cell-based"}, "HepG2": {"system": "HepG2", "experiment": "Cytoprotection against 8 mM acetaminophen-induced human HepG2 cells assessed as cell viability at 10 uM after 24 hrs by MTT assay (reference value: 0 +/- 2%)", "format": "functional", "conditions": "in the assay text read “after 48 hrs” for “after 24 hrs”", "in_short": "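HepG2 cells seeded at 1.5 × 10^4 cells/well in DMEM and grown 24 h at 37 °C, 5% CO2. Compound (10 μM) then added together with 8 mM acetaminophen; bicyclol 10 μM plus 8 mM acetaminophen served as reference. Cultured 48 h, then 0.5 mg/mL MTT for 4 h, formazan OD read at 570 nm. Mean ± SD of four independent experiments; Student's t-test.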"}}, "note": "pIC50: −log10 of the molar value. The source made the active and inactive calls. No cut-off for these calls is given here.", "data": [{"smiles": "O=C(O)/C=C\\c1cc2ccoc2cc1O[C@@H]1O[C@H](CO)[C@@H](O)[C@H](O)[C@H]1O", "values": [{"measurement": "pIC50", "setting": "Histone deacetylase 1", "result": 5.34}, {"measurement": "growth inhibition (GI)", "setting": "A549", "result": "inactive"}, {"measurement": "inhibition", "setting": "Peritoneal macrophage", "result": "inactive"}, {"measurement": "growth inhibition (GI)", "setting": "HCT-8", "result": "inactive"}, {"measurement": "growth inhibition (GI)", "setting": "A2780", "result": "inactive"}, {"measurement": "growth inhibition (GI)", "setting": "BGC-823", "result": "inactive"}, {"measurement": "growth inhibition (GI)", "setting": "Bel-7402", "result": "inactive"}]}, {"smiles": "COc1cc([C@H]2Oc3c(OC)cc(/C=C/CO[C@@H]4O[C@H](CO)[C@@H](O)[C@H](O)[C@H]4O)cc3[C@@H]2CO)cc(OC)c1O[C@@H]1O[C@H](CO)[C@@H](O)[C@H](O)[C@H]1O", "values": [{"measurement": "Activity", "setting": "HepG2", "result": 30.5, "unit": "%"}]}, {"smiles": "COc1cc([C@H]2Oc3c(OC)cc(/C=C/CO[C@@H]4O[C@H](CO)[C@@H](O)[C@H](O)[C@H]4O)cc3[C@@H]2CO)ccc1O[C@@H]1O[C@H](CO)[C@@H](O)[C@H](O)[C@H]1O", "values": [{"measurement": "Activity", "setting": "HepG2", "result": 46, "unit": "%"}]}, {"smiles": "COc1cc([C@@H](O)[C@H](CO)Oc2c(OC)cc(CCC(C)O)cc2OC)cc(OC)c1O[C@@H]1O[C@H](CO)[C@@H](O)[C@H](O)[C@H]1O", "note": "(some centres not stated)", "values": [{"measurement": "Activity", "setting": "HepG2", "result": 38.9, "unit": "%"}]}, {"smiles": "COC(=O)c1cc(OC)c2c(c1-c1c(CO)cc(OC)c3c1OCO3)OCO2", "note": "[BICYCLOL]", "values": [{"measurement": "Activity", "setting": "HepG2", "result": 34.8, "unit": "%"}]}, {"smiles": "COc1cc([C@H]2Oc3c(OC)cc(CCCO)cc3[C@@H]2CO[C@@H]2O[C@H](CO[C@@H]3O[C@@H](C)[C@H](O)[C@@H](O)[C@H]3O)[C@@H](O)[C@H](O)[C@H]2O)ccc1O", "values": [{"measurement": "Activity", "setting": "HepG2", "result": 37.4, "unit": "%"}]}, {"smiles": "COc1cc([C@H]2Oc3c(OC)cc(CCCO)cc3[C@@H]2CO)ccc1O[C@@H]1O[C@H](CO)[C@@H](O)[C@H](O)[C@H]1O", "values": [{"measurement": "Activity", "setting": "HepG2", "result": 38.4, "unit": "%"}, {"measurement": "pIC50", "setting": "Histone deacetylase 1", "result": 5.44}, {"measurement": "growth inhibition (GI)", "setting": "A549", "result": "inactive"}, {"measurement": "inhibition", "setting": "Peritoneal macrophage", "result": "inactive"}, {"measurement": "growth inhibition (GI)", "setting": "HCT-8", "result": "inactive"}, {"measurement": "growth inhibition (GI)", "setting": "A2780", "result": "inactive"}, {"measurement": "growth inhibition (GI)", "setting": "BGC-823", "result": "inactive"}, {"measurement": "growth inhibition (GI)", "setting": "Bel-7402", "result": "inactive"}]}, {"smiles": "COc1cc([C@H]2Oc3c(OC)cc(CCCO)cc3[C@@H]2CO)cc(OC)c1O[C@@H]1O[C@H](CO)[C@@H](O)[C@H](O)[C@H]1O", "values": [{"measurement": "Activity", "setting": "HepG2", "result": 31.2, "unit": "%"}]}, {"smiles": "CCC(=O)c1cc(OC)c(O[C@@H]2O[C@H](CO[C@@H]3O[C@@H](C)[C@H](O)[C@@H](O)[C@H]3O)[C@@H](O)[C@H](O)[C@H]2O)c(OC)c1", "values": [{"measurement": "Activity", "setting": "HepG2", "result": 37.6, "unit": "%"}]}]}
